Bioassay records deposited in PubChem by several laboratories.
Sampled rows, rich in hits. Any-hit rate of the full collection: about 1.7%.
IDE cell activ: activators of human insulin-degrading enzyme in cells; P14735; HEK cells, FAbeta-B cleavage, fluorescence polarization; 0% vehicle, 100% cell-free pure enzyme wells; activation, % at 5.96 µM; 340,000 tested, 0.073% active; AID 493087;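 active = activation above the mean of all tested compounds plus 3 SD, set per screening campaign, cut at about 17% in these data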
IDE cell inh: inhibitors of human insulin-degrading enzyme in cells | P14735 | 320,000 tested, 0.41% active | HEK cells, FAbetaB cleavage, fluorescence polarization | inhibition, % at 5.59 µM | AID 434962;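 active = percent inhibition above the average of all tested compounds plus 3 SD, set per screening campaign, cut at about 16% in these data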;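 also: IDE supplied by intact live HEK cells; FP after avidin binding of uncleaved biotin substrate so inhibition keeps polarization high; 0% = DMSO wells and 100% = 60 µM reference IDE inhibitor Ii1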
CSN deneddyl inh: blocks human CSN-mediated cullin deneddylation | 360,000 tested, 0.38% active | Q92905 | inhibition, % at 12.5 µM | Purified CSN, SCF-Nedd8-OG deneddylation, fluorescence polarization;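 active = pattern-corrected inhibition above about 35%, with an unprinted fluorescence ratio check between 0.5 and 1.5, limit read from the data, passing the limit was not always enough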;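 also: 0% = enzyme with substrate and 100% = substrate without enzyme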
Target sequence (Q92905 whole entry, looked up, one chain of several): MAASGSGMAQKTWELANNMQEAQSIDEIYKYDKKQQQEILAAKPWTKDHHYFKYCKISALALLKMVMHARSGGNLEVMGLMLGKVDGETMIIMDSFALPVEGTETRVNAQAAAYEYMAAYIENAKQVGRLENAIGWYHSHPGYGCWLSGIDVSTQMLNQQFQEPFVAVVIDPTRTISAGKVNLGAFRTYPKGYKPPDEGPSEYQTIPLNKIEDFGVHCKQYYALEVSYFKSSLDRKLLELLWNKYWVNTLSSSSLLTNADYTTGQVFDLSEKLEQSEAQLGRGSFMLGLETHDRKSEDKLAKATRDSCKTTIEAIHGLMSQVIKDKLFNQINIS
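Test system: purified human Csn5 enzyme expressed in HEK293T cells. Amount: 0.24 nM enzyme. Reagent: SCFSkp2-Nedd8OG substrate at 10 nM final. Schedule: 90 min incubation of compound, enzyme and substrate at room temperature. Detection: fluorescence polarization. Read-out: % inhibition of substrate cleavage by Csn5.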
TPT1 inhibitor: blocks Candida albicans tRNA 2'-phosphotransferase. recombinant caTPT1, FP RNA substrate dephosphorylation. AID 1962. inhibition, % at 5 µM. 300,000 tested, 0.81% active;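 active = inhibition above the mean of all tested compounds plus 3 SD, set per screening campaign, cut at about 24% in these data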;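 also: plate controls were DMSO alone for no effect and ferristatin control at 100 nM for full effect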
HNF4A DNA FP: change in binding of human HNF4 alpha to DNA; 360,000 tested, 0.3% active; P41235; HNF4a-FITC DNA binding, fluorescence polarization, 1 h; activity change, % at 10 µM; in the data active = activity change above about 30%, passing the limit was not always enough
Tb MetRS inh: blocks T. brucei methionyl-tRNA synthetase activity; purified T. brucei MetRS, ATP depletion, Kinase-Glo luminescence; inhibition, % at 11.9 µM; 360,000 tested, 0.4% active;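 active = inhibition above a per-plate cutoff of the control wells' mean inhibition plus 3 SD, cut at about 5.5% in these data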;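 also: 0% = DMSO wells median and 100% = median of wells with control inhibitor compound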
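Test system – parasite MetRS enzyme · Reagent – substrates ATP, L-methionine and bulk Escherichia coli tRNA · Doses – 11.9 µM compound single dose, 0.9% DMSO · Times – 15 min enzyme-compound preincubation, 2 h reaction, 10 min detection, 25 °C · Signal – Kinase-Glo luminescence, ATP depletion format · Controls – DMSO-only wells as low control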
TbMetRS confirm: confirmation of Trypanosoma brucei MetRS inhibitors. shares compounds with Tb MetRS inh. T. brucei MetRS enzyme, luminescence (ATP depletion). inhibition, % at 11.9 µM. 1,400 tested, 93% active. AID 624412; in the data active = inhibition above about 7%
Jurkat tox: counter-screen for T. brucei MetRS inhibitors: Jurkat cell cytotoxicity; inhibition, % at 8.3 µM; 1,400 tested, 12% active; Jurkat cells viability, ATP luminescence; AID 624413; shares compounds with Tb MetRS inh; in the data active = inhibition above about 15%;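 also: 0% = vehicle and 100% = reference inhibitor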
Tb MetRS inh FP: orthogonal test for Trypanosoma brucei MetRS inhibitors. purified T. brucei MetRS, fluorescence polarization. inhibition, % at 11.9 µM. shares compounds with Tb MetRS inh. 1,400 tested, 44% active; in the data active = inhibition above about 17%;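 also: 0% = vehicle wells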
* = called active by the depositor; / = no result given.

SMILES	IDE cell activ	IDE cell inh	CSN deneddyl inh	TPT1 inhibitor	HNF4A DNA FP	Tb MetRS inh	TbMetRS confirm	Jurkat tox	Tb MetRS inh FP
Cc1cc(OCC(=O)Nc2cc(-c3nn4c(C)nnc4s3)ccc2C)ccc1Cl	-5	2	20	7	14	0	/	/	/
COc1ccccc1CCNC(=O)CNC(=O)Cc1cccc2ccccc12	-2	3	-3	-4	2	0	/	/	/
C/C=C\C=C/C(=O)Nc1cccc(C2=NOC3(C2)C[C@@H](C(N)=O)N(C(=O)/C=C/CC)C3)c1 (stereo not given in full)	-2	0	3	1	-4	0	/	/	/
O=C(O)c1cccc(N2CCCC2)c1	3	-2	-1	-5	-5	0	/	/	/
COc1ccc(-c2cc(=Nc3c(C)n(C)n(-c4ccccc4)c3=O)c3ccccc3o2)cc1	6	8	6	-2	0	-1	/	/	/
Cc1ccc(CNC(=O)C(=O)NCC2OCCCN2S(=O)(=O)c2ccc(F)cc2)cc1 (stereo not given)	8	-2	1	1	0	-1	/	/	/
CCCc1cc(C(=O)Nc2cccc(-c3nn[nH]n3)c2)sc1C	/	/	1	/	1	1	/	/	/
O=C(NNC(=O)c1ccc2nonc2c1)Nc1ccc(Cl)cc1	/	5	-1	-1	3	10*	20*	5	8
Cc1ccc(S(=O)(=O)N2CCOC23CCN(C(=O)C(=O)NCCC(C)C)CC3)cc1	0	-1	-4	-1	1	0	/	/	/
COc1ccc(NC(=S)N2CCC(c3nc4ccc(Cl)cc4[nH]3)CC2)c(OC)c1	-6	5	2	0	2	15*	36*	1	24*
NC(=O)CC(NC(=O)c1ccccc1)c1ccc(NCCN2CCCCC2)c([N+](=O)[O-])c1 (stereo not given)	-1	-2	-4	-2	3	0	/	/	/
Cc1ccc(NC(=O)CCNS(=O)(=O)c2ccc(Br)s2)cc1	1	4	1	-5	-3	18*	40*	-1	24*
O=C(NCc1nc2ccccc2[nH]1)C1=C[C@@H](C2CCCCC2)C[C@@H](OCc2ccc(CO)cc2)O1	7	2	4	2	-4	9.0*	82*	1	54*
CCNC(=O)C1CCCN(C(=O)c2cccc(OC(F)(F)F)c2)CC1 (stereo not given)	/	/	0	/	5	0	/	/	/
COc1cccc(CNC(=O)CSc2nnc3c(n2)[nH]c2ccc(C)cc23)c1	-3	2	4	-4	-3	19*	79*	5	46*
CS(=O)(=O)c1ccc(Cl)c(NC(=O)c2ccc(-n3cncn3)c([N+](=O)[O-])c2)c1	/	/	2	/	-4	57*	81*	6	67*
CN1C(=O)C(CC(=O)NCC2CCCCC2)SC1=Nc1ccccc1 (stereo not given)	2	-2	1	1	0	-1	/	/	/
COc1cccc(-n2c(SC)nnc2-c2c[nH]c3ccccc23)c1	-8	6	-1	-1	-3	13*	22*	8	13
Cc1ccc2nc(CCc3nc4ccc(C)cc4[nH]3)[nH]c2c1	-2	9	2	-3	2	6.4*	11*	3	5
Oc1oc(-c2ccc(Br)cc2)nc1C=Nc1ccc(Br)cn1	1	-2	8	-1	2	8.7*	65*	-4	32*
O=C(Cn1cc(C(=O)c2cccs2)c2ccccc21)NCc1ccc2c(c1)OCO2	2	-3	-2	-2	5	21*	35*	5	16
O=C(NCc1cccc(C(F)(F)F)c1)c1cccc(S(=O)(=O)NCc2ccccc2)c1	-4	-5	5	-1	6	23*	22*	6	8
O=C(NCc1nc2ccccc2[nH]1)C1=C[C@@H](c2ccc(C(F)(F)F)cc2)C[C@@H](OCCCCO)O1	1	1	2	-1	-1	32*	68*	9	35*
CCCCNC(=O)c1cc2cc(CC)ccc2[nH]1	7	-4	-1	1	1	0	/	/	/
O=c1c(Cc2ccc(Cl)cc2Cl)c(O)ccn1CC(F)(F)F	-2	9	-5	-3	0	9.0*	14*	4	6
SMILES	IDE cell activ	IDE cell inh	CSN deneddyl inh	TPT1 inhibitor	HNF4A DNA FP	Tb MetRS inh	TbMetRS confirm	Jurkat tox	Tb MetRS inh FP
O=C(Nc1ccc(-c2nc3ccccc3[nH]2)cc1)c1ccco1	-9	15	-3	2	1	-1	/	/	/
O=C(N/N=C/c1cccnc1)c1ccc(NC(=O)c2ccc(Cl)cc2)cc1	-8	2	6	-2	17	1	/	/	/
CCCn1cnc2cc(NCc3cccc(OC)c3O)ccc21	3	-3	-2	3	0	8.4*	15*	0	3
CCOc1ccc(N(CC(=O)Nc2cc(C)ccc2C)S(=O)(=O)c2c(C)[nH]c(=O)[nH]c2=O)cc1	6	-3	5	3	-2	-1	/	/	/
Cc1nn(C)cc1S(=O)(=O)Nc1cccc(Cl)c1	1	3	-3	2	-1	0	/	/	/
CCN(CC)C(=O)Cn1cc(S(=O)(=O)CC(=O)NCc2ccc(F)cc2)c2ccccc21	0	4	2	-2	4	0	/	/	/
C[C@H](CO)N1C[C@H](C)[C@@H](CN(C)C(=O)Nc2ccccc2)Oc2ccc(NC(=O)Nc3ccccc3)cc2C1=O	1	-2	-5	/	-1	3	/	/	/
COc1cc(/C=C2\SC(=S)N(N3CCOCC3)C2=O)cc(OC)c1OC	-1	0	-1	5	5	0	/	/	/
O=C(Nc1nc2c(s1)CCCC2)C1CCCN1C(=O)c1cccs1 (stereo not given)	2	10	-3	-1	1	5.9*	3	-7	5
O=C(Cc1ccc(Br)cc1)Nc1cccc(S(=O)(=O)N2CCOCC2)c1	0	3	-2	/	-2	55*	76*	8	57*
Clc1ccc(OCCCn2ccnc2)c(Br)c1	2	-12	-5	-1	0	13*	22*	5	13
CCOC(=O)C(/C=C(\C#N)C(=O)OCC)=C(/N)N1CCN(c2ccc(OC)cc2)CC1	4	5	4	-1	0	22*	43*	3	13
CC1(C(=O)NS(=O)(=O)c2cccc(C#N)c2)CCN1C(=O)c1ccco1 (stereo not given)	/	/	4	/	2	0	/	/	/
